From ChEMBL document CHEMBL1143096, “Synthesis and antitumor activity of benzils related to combretastatin A-4” (Bioorg Med Chem Lett, 2008)
Active and inactive are the calls of the source. No cut-off for these calls is given here.

Tests used:
MDA-MB-231 = assay: Cytotoxicity against human MDA-MB-231 cells; format: functional, cell-based
HCT-116 [1] = assay: Cell cycle arrest in human HCT116 cells assessed as accumulation at G2/M phase at 50 nM after 24 hrs by flow cytometry; format: functional
Procedure, shortened: (§1)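 Flow cytometry of cellular DNA content after 24 h exposure to 10, 20 or 50 nM; percentage of cells in G2/M phase reported, DMSO vehicle control; data representative of three independent experiments.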

HCT-116 [2] = assay: Cell cycle arrest in human HCT116 cells assessed as accumulation at G2/M phase at 10 nM after 24 hrs by flow cytometry; format: functional; procedure, shortened: as §1
[3] = Cytotoxicity against human H1299 cells; format: functional, cell-based; conditions: NCI-H1299
Procedure, shortened: (§2)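 Growth inhibition assay; IC50 taken as the sample concentration producing 50% reduction in cell growth, each drug concentration tested in triplicate.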

HUVEC [4] = assay: Cytotoxicity against HUVEC; format: cell-based; conditions: Homo sapiens
Procedure, shortened: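 HUVEC proliferation measured after 72 h incubation; IC50 derived for growth inhibition.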

HCT-116 [5] = assay: Cytotoxicity against human HCT116 cells; format: functional, cell-based; procedure, shortened: as §2
K562 = assay: Cytotoxicity against human K562 cells; format: functional, cell-based
[6] = Cell cycle arrest in human H1299 cells assessed as accumulation at G2/M phase at 50 nM after 24 hrs by flow cytometry; format: functional, cell-based; conditions: NCI-H1299; procedure, shortened: as §1
[7] = Inhibition of tubulin assembly
[8] = Cell cycle arrest in human H1299 cells assessed as accumulation at G2/M phase at 10 nM after 24 hrs by flow cytometry; format: functional, cell-based; conditions: NCI-H1299; procedure, shortened: as §1
HUVEC [9] = assay: Disruption of integrity of newly formed blood vessels of HUVEC at 100 nM after 3 hrs by tube formation assay; format: functional, cell-based; conditions: Homo sapiens, Blood vessel
Procedure, shortened: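 HUVEC seeded on Matrigel; 24 h later, compound (100 nM) or vehicle added to formed cords; images taken 3 h after addition to assess network integrity.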

HCT-116 [10] = assay: Cell cycle arrest in human HCT116 cells assessed as accumulation at G2/M phase at 20 nM after 24 hrs by flow cytometry; format: functional; procedure, shortened: as §1
[11] = Inhibition of tubulin assembly at 13 uM
[12] = Cell cycle arrest in human H1299 cells assessed as accumulation at G2/M phase at 20 nM after 24 hrs by flow cytometry; format: functional, cell-based; conditions: NCI-H1299; procedure, shortened: as §1
[13] = Inhibition of tubulin assembly at 130 uM
HCT-116 [14] = assay: Induction of apoptosis in human HCT116 cells after 24 hrs by caspase activation assay; format: functional, cell-based
Procedure, shortened: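 Cells treated with 10, 50 and 100 nM for 24 h; caspase 3 and 7 activities measured by standard caspase cleavage assay.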

| inhibition [11] | inhibition [13] | SMILES | IC50 (HCT-116 [5]) | also measured |
| --- | --- | --- | --- | --- |
| 82% | 88% | COc1ccc(C(=O)C(=O)c2cc(OC)c(OC)c(OC)c2)cc1N | 38 nM | IC50 (MDA-MB-231): 30 nM; Activity (HCT-116 [1]): 28%; Activity (HCT-116 [2]): 13%; IC50 [3]: 50 nM; IC50 (HUVEC [4]): 40 nM; IC50 (K562): 20 nM; Activity [6]: 16.5%; IC50 [7]: 5000 nM; Activity [8]: 11.7%; Activity (HUVEC [9]): Active; Activity (HCT-116 [10]): 15.9%; Activity [12]: 12.2%; Activity (HCT-116 [14]): Active |
| 42% | 69% | COc1cc(C(=O)C(=O)c2cccc(O)c2)cc(OC)c1OC | 2000 nM | – |
| 23% | 80% | COc1cc(C(=O)C(=O)c2ccc3ccccc3c2)cc(OC)c1OC | 3000 nM | – |
| 58% | 89% | COc1ccc(C(=O)C(=O)c2cc(OC)c(OC)c(OC)c2)cc1 | 300 nM | IC50 [7]: 21000 nM |
| – | 14% | COc1ccc(C(=O)C(=O)c2cc(OC)c(OC)c(OC)c2)cc1OC(C)=O | 40 nM | IC50 (MDA-MB-231): 40 nM; IC50 [3]: 30 nM; IC50 (K562): 25 nM |
| 12% | 0% | COc1cc(C(=O)C(=O)c2ccccc2C#N)cc(OC)c1OC | – | Activity (HCT-116 [5]): inactive |
| – | 28% | COc1cc(C(=O)C(=O)c2ccc(C#N)cc2)cc(OC)c1OC | – | Activity (HCT-116 [5]): inactive |
| – | 23% | COc1cc(C(=O)C(=O)c2ccccn2)cc(OC)c1OC | – | Activity (HCT-116 [5]): inactive |
| 35% | 58% | COc1cc(C(=O)C(=O)c2cnc3ccccc3c2)cc(OC)c1OC | – | Activity (HCT-116 [5]): inactive |
| 34% | 79% | COc1cc(C(=O)C(=O)c2ccccc2)cc(OC)c1OC | 3000 nM | – |
| 52% | 85% | COc1ccc(C(=O)C(=O)c2cc(OC)c(OC)c(OC)c2)cc1OC | 300 nM | IC50 [7]: 63000 nM |
| 47% | 73% | COc1ccc(C(=O)C(=O)c2cc(OC)c(OC)c(OC)c2)cc1F | 700 nM | – |
| 65% | 73% | COc1ccc(C(=O)C(=O)c2cc(OC)c(OC)c(OC)c2)cc1O | 35 nM | IC50 (MDA-MB-231): 40 nM; Activity (HCT-116 [1]): 22.8%; Activity (HCT-116 [2]): 11%; IC50 [3]: 30 nM; IC50 (HUVEC [4]): 35 nM; IC50 (K562): 25 nM; Activity [6]: 27.7%; IC50 [7]: 1500 nM; Activity [8]: 11.4%; Activity (HCT-116 [10]): 18.5%; Activity [12]: 15%; Activity (HCT-116 [14]): Active |
| 45% | 45% | COc1ccc(C(=O)C(=O)c2cc(OC)c(OC)c(OC)c2)cc1NC(C)=O | 350 nM | – |

| SMILES | inhibition [11] | inhibition [13] | IC50 (HCT-116 [5]) | also measured |
| --- | --- | --- | --- | --- |
| COc1ccc(/C=C\c2cc(OC)c(OC)c(OC)c2)cc1O [COMBRETASTATIN A4] | 77% | 88% | 1.8 nM | IC50 [3]: 5 nM; IC50 (HUVEC [4]): 2.5 nM |
